Rows were chosen to be rich in hits. Some 1.3% of all compounds tested hit in one or more screens of this group.
Yeast growth inh: growth inhibitors of yeast BB579 in restrictive medium, primary screen, yeast lifespan-shortening project, S. cerevisiae; OD615, 48 h; inhibition, % at 10 µM; actives 0.51% (n = 140,000); AID 804, 2007;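 active means inhibition above a set limit, 3 SD over the mean compound inhibition, cut at about 44% in these data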
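Test system: Saccharomyces cerevisiae DeaD strain BB579, replicative lifespan model yeast | Buffer or medium: Restrictive CSMM-D medium | Doses: One dose, 10 µM compound with 0.25% DMSO | Incubation: 48 h exposure, 30 °C | Detection: Culture absorbance at 615 nm | Control set: Amphotericin B at 10 µg/mL as positive control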
HMGR II inh: inhibitors of E. faecalis class II HMGR, primary screen, biochemical, Enterococcus faecalis; actives 0.41% (n = 190,000); HMG-CoA reductase (Enterococcus faecalis, mvaE); inhibition, % at 10 µM; purified E. faecalis HMGR, NADPH absorbance 340 nm kinetic;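 active means inhibition above a set limit, the median over all tested compounds plus 3 SD, cut at about 9.5% in these data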;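 further: enzyme runs in reverse so mevalonate oxidation gives rising NADPH absorbance; 0% = complete reaction with DMSO and 100% = background rate lacking mevalonate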
SDO1 yeast rescue: growth rescue of sdo1-depleted yeast, primary screen, S. cerevisiae, bone marrow failure model. z-score at 10 µM. actives 0.21% (n = 140,000). S. cerevisiae sdo1-depleted JHY4D growth rescue, OD600 30 h; active compounds read high; pdr5 snq2 efflux-pump mutant strain;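 active means z-score above 3 at both the 24 hr and the 30 hr optical density reads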;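 further: z-score against mean and SD of all compound wells on the same plate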
Yeast life ext: compounds extending yeast replicative lifespan, primary screen, S. cerevisiae, OD615 | inhibition of the nicotinamide effect, % at 10 µM | AID 775, 2007 | actives 0.68% (n = 130,000) | S. cerevisiae growth with nicotinamide; deaD strain in restrictive glucose medium;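 active means inhibition above a set limit, placed 3 SD over the median of all compounds, cut at about 26% in these data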;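 further: 0% = nicotinamide-treated wells and 100% = cells grown without nicotinamide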
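assay system = DeaD-strain S. cerevisiae | buffer or medium = restrictive glucose medium | reagent = 1.5 mM nicotinamide | compound = 10 µM single point, 0.25% DMSO | incubation = 48 h compound exposure at 30 °C, humidified | signal = OD615 measurement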
Active calls of the source: *.

COC(=O)c1sccc1Oc1c(Cl)cccc1[N+](=O)[O-] was read as HMGR II inh -1.
For O=C(NCc1ccccn1)NC12CC3CC(CC(C3)C1)C2 the results were Yeast growth inh -49, HMGR II inh 2, SDO1 yeast rescue 1.2 and Yeast life ext 32*.
O=C(Nc1ccc2c(c1)OCO2)C1CCCN1C(=O)NCc1ccccc1 (centres undefined) was read as Yeast growth inh -31, HMGR II inh 4, SDO1 yeast rescue 0.17 and Yeast life ext 57*.
`CCN(CC)CCOc1nc(C)nc2c1oc1ccccc12` gave Yeast growth inh -39, HMGR II inh 14*, SDO1 yeast rescue 0.84 and Yeast life ext -5.
`O=C1CCN2C=Nc3cccc4ccc1c2c34` gave Yeast growth inh 57*, HMGR II inh -1, SDO1 yeast rescue 0.78 and Yeast life ext -12.
`Cc1nc(NCc2ccco2)c(C#N)c2c1COC(C)(C)C2` gave Yeast growth inh -38, HMGR II inh 0, SDO1 yeast rescue -0.68 and Yeast life ext -5.
`Cc1nc2ccccn2c1C(=O)NN=C1C2CC3CC(C2)CC1C3` gave Yeast growth inh -26, HMGR II inh -8, SDO1 yeast rescue 0.63 and Yeast life ext 38*.
`COc1cccc(CC(=O)Nc2nc(-c3cc(OC)ccc3OC)cs2)c1` gave HMGR II inh 12*.
CCN(CC)C(=S)NCCc1ccccc1 was read as HMGR II inh 12*.
`CC(=O)N(C(C)=O)c1c(C#N)c(C)n(-c2ccccc2)c1C(=O)c1ccccc1` gave Yeast growth inh -52, HMGR II inh -4, SDO1 yeast rescue -0.3 and Yeast life ext 32*.
`O=C(CCNC(=O)c1ccco1)Nc1ccc(SC(F)F)cc1` gave HMGR II inh 0.
For COc1cccc(NC(=S)/C(=C(\[O-])c2ccc(OC(F)F)cc2)[n+]2ccccc2)c1 the results were HMGR II inh 11*.
Screening CC(=O)NCCNC(=O)C1CCCCN1S(=O)(=O)c1ccccc1 (centres undefined) returned HMGR II inh -3.
CC1(C)CC(=O)C(CCCN2C(=O)c3ccccc3C2=O)C(=O)C1 was read as Yeast growth inh -54, HMGR II inh 1, SDO1 yeast rescue -0.76 and Yeast life ext 3.
COc1ccc(-c2cc(-c3ccccc3)n[nH]2)c(O)c1 was read as HMGR II inh 1.
Screening Cc1occc1-c1nnc(SCC(=O)N2CCCCC2)o1 returned HMGR II inh 13*.
For CC(C)CNC(=O)CN(C1CCCCC1)S(C)(=O)=O the results were Yeast growth inh 44*, HMGR II inh -3, SDO1 yeast rescue 0.19 and Yeast life ext -1.
COC(=O)C1=C(C(=O)OC)SC(=C2C(=S)C(C)(C)N(C(=O)C3CC3)c3ccccc32)S1 was read as Yeast growth inh -51, HMGR II inh -4, SDO1 yeast rescue -0.07 and Yeast life ext 1.
For Cc1ccc(Oc2nc(CN3CCOCC3)nc3sc4c(c23)CCC(C)C4)cc1 (centres undefined) the results were Yeast growth inh 6, HMGR II inh -10, SDO1 yeast rescue -2 and Yeast life ext 14.
Screening CCOc1ccc2ccccc2c1CNCCN1CCOCC1 returned Yeast growth inh 1, HMGR II inh 10*, SDO1 yeast rescue 1.2 and Yeast life ext -14.
Screening O=[N+]([O-])c1cccc(/C=N/n2cnnc2)c1O returned Yeast growth inh 76*, HMGR II inh -3, SDO1 yeast rescue 0.52 and Yeast life ext -9.
Screening COc1cccc(CSc2nc3ccccc3cc2C=O)c1 returned Yeast growth inh -54, HMGR II inh -4, SDO1 yeast rescue -1.8 and Yeast life ext 84*.
O=C(N/N=C/C=C/c1ccccc1)NC1CCCCC1 was read as HMGR II inh -2.
Screening CCn1cc(C(=O)O)c(=O)c2cc(F)c(N3CCN(S(=O)(=O)c4ccc(Br)cc4)CC3)cc21 returned Yeast growth inh -24, HMGR II inh 10*, SDO1 yeast rescue -1.5 and Yeast life ext 2.
For CCOC(=O)c1ccccc1-c1csc(N)n1 the results were HMGR II inh -1.
For COc1ccc(/C=N/NC(=O)C(C)Sc2ccccn2)cc1[N+](=O)[O-] (centres undefined) the results were HMGR II inh 15*.
CC(C)C(=O)NC(c1ccccc1)c1cc([N+](=O)[O-])c2cccnc2c1O (centres undefined) was read as Yeast growth inh 74*, HMGR II inh 3, SDO1 yeast rescue -0.48 and Yeast life ext -4.
`CCn1c(/N=C/c2ccccc2NS(=O)(=O)c2ccc(C)cc2)nc2ccccc21` gave Yeast growth inh -5, HMGR II inh -6, SDO1 yeast rescue -1.8 and Yeast life ext 50*.
For COc1ccc(Nc2nnc(SCC(=O)Nc3ccc4[nH]c(=O)[nH]c4c3)s2)cc1 the results were HMGR II inh 2.
O=C1CCCc2c1cc(C(=O)O)c(=O)n2-c1ccccc1 was read as HMGR II inh -8.
For O=C(NCCCN1CCOCC1)c1cc(C(=O)C2CCCCC2)c[nH]1 the results were HMGR II inh 3.
Screening CCOC(=O)c1cc(-c2ccc(F)cc2)n(CCC(=O)NC2CCN(Cc3ccccc3)CC2)c1C returned HMGR II inh -6.
`Brc1c(NC2=NCCN2)ccc2nccnc12` gave Yeast growth inh -51, HMGR II inh 18*, SDO1 yeast rescue 0.48 and Yeast life ext 12.
`Cc1ccc(/C=C2\C(=O)Nc3ccccc32)o1` gave Yeast growth inh 60*, HMGR II inh -2, SDO1 yeast rescue -2.1 and Yeast life ext -7.
CCCC(=O)NCc1ccncc1 was read as HMGR II inh -5.
Cc1ccc(-c2cc(-c3ccccc3[N+](=O)[O-])[nH]n2)c(O)c1 was read as Yeast growth inh -27, HMGR II inh -2, SDO1 yeast rescue -2 and Yeast life ext -11.
Screening COc1ccccc1NC(=O)COC(=O)/C=C/c1ccccc1[N+](=O)[O-] returned Yeast growth inh -40, HMGR II inh -9, SDO1 yeast rescue 0.49 and Yeast life ext -2.
Screening C/C(=N\NC(=O)C1CC1)c1cccs1 returned Yeast growth inh -51, HMGR II inh 3, SDO1 yeast rescue 0.19 and Yeast life ext 27*.
COc1ccc(/C=N\NC(=O)CNC(=O)C(c2ccccc2)c2ccccc2)cc1[N+](=O)[O-] was read as Yeast growth inh -22, HMGR II inh -4, SDO1 yeast rescue 0.64 and Yeast life ext -3.
For CCn1ccnc1CN1CCN(CCC(C)C)C(CCO)C1 (centres undefined) the results were HMGR II inh -7.
`COCCN(CCOC)S(=O)(=O)c1ccc(C(=O)Nc2sc3c(c2C(N)=O)CCCCC3)cc1` gave Yeast growth inh -34, HMGR II inh -1, SDO1 yeast rescue -0.38 and Yeast life ext 40*.
Screening C/C(CC1(O)C(=O)N(C)c2ccccc21)=N\O (centres undefined) returned Yeast growth inh -8, HMGR II inh -2, SDO1 yeast rescue 0.26 and Yeast life ext -4.
CC(=O)NC(CCS(C)(=O)=O)C(=O)Nc1ccc2c(c1)OCO2 (centres undefined) was read as Yeast growth inh 44*, HMGR II inh 2, SDO1 yeast rescue 0.48 and Yeast life ext 9.
Screening O=C(CCC(=O)OCc1ccc(Br)cc1)Nc1ccccc1 returned Yeast growth inh -12, HMGR II inh 3, SDO1 yeast rescue -0.22 and Yeast life ext -7.

Source: PubChem BioAssay (several laboratories)
